The EternaBench riboswitch data

Tested on: MS2 coat protein
Assay: apparent Kd, MS2 coat protein; higher = weaker binding; RNA-MaP array
Method in brief: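 Binding of fluorescently labeled MS2 coat protein, at 1.5 nM to 3 μM and room temperature, was measured with or without input ligand on designed RNAs transcribed on an Illumina sequencing chip from sequenced DNA templates. Apparent Kd was defined as the median of per-cluster binding-curve fits. No design measured on fewer than 10 clusters was kept.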

[1] = designed as: ON switch for flavin mononucleotide, no ligand
[2] = ligand present: flavin mononucleotide, designed as: ON switch for flavin mononucleotide
[3] = designed as: ON switch for theophylline, no ligand
[4] = ligand present: theophylline, designed as: ON switch for theophylline
[5] = designed as: OFF switch for flavin mononucleotide, no ligand
[6] = ligand present: flavin mononucleotide, designed as: OFF switch for flavin mononucleotide

Sequence | apparent Kd [1] [nM] | apparent Kd [2] [nM] | apparent Kd [5] [nM] | apparent Kd [6] [nM] | further results
GCAGGCGUUAAGAAGGUUCUCCCACAUGAGGAUCACCCAUGUUGACAUGCUAGAGUCAUUACAAGAAAGGAUAUUAGCGAAUUG | 114 | 25.8 |  |  | 
ACAUGGAGGACAGGAUAUCCAUCUGGCCACCACGGAGAAGGGUCCACCCGACAUGAGGAUCACCCAUGUAUCAACGUGAUGAGU | 23 | 18.1 |  |  | 
AAGGUCCAAGAGAAGGCGCUCAUGGGAUCAAGACAUGAGGAUCACCCAUGUUGGCGCAGCACAAGCGAGGAUAUCUCCACCGGC | 420 | 330 |  |  | 
UACCAAAUCACAGGAUAUGAGGCGCCAGCUAGGUCAGAAGGGUGACAUGAGGAUCACCCAUGUUCGCAGAAAAUAAUUGCUAAG | 688 | 678 |  |  | 
UGAUCAGAACAGAAGGAGUAGUCUGCCUUGCUACUAGGAUAUGUUACAUGAGGAUCACCCAUGUGUUUAGGAUUGCCAUAAAGG | 13.1 | 9.08 |  |  | 
GGUUAACAUGAGGAUCACCCAUGUCUUGAUACCAGUCGUUAUCUUGACCCUUGGCAGCAAGAUGACCGUUAGCAGCCGUCUUCUC |  |  |  |  | apparent Kd [3]: 13.2 nM; apparent Kd [4]: 19.5 nM
GGGCCACAUAAGAAGGUGAGCCACAGCGGCGUUCAAGGAUAUUAUAGGUAACCCACCAGACAUGAGGAUCACCCAUGUAGUGUC | 36.7 | 25.2 |  |  | 
AAAUCAAAGCAGAAGGAACAAUAAGCAUAAAGGUUAGGAUAUGCGUCAACGCAAAGUACAUGAGGAUCACCCAUGUUUAUAAGC | 7.37 | 6.77 |  |  | 
UAUACUAAUGUCAGGAUAUUAUAAAGUAAGAUAUAUAAGAAGGGACAUGAGGAUCACCCAUGUGACAAGGACGA |  |  | 13.4 | 29.8 | 
AGGGAACAUGAGGAUCACCCAUGUGCCGAUACCAGUGAUUUUCAGCACCCUUGGCAGCGGAACCUUUGUUAUAUUAUUCUUAGGG |  |  |  |  | apparent Kd [3]: 36.7 nM; apparent Kd [4]: 28.2 nM
GGUACGGCAGGAUAUGGCCUGGACUACAUGAGGAUCACCCAUGUCUUGCAGAAUGUCUAGCCAGAAGGGCCAUGAA |  |  | 14.6 | 8.52 | 
AUAGGGCGACAGAAGGGCAGUGCACGCAUUGCUGCAGGAUAUGUGGUCCACAUGAGGAUCACCCAUGUAGUAAUAUCUUGUAGU | 104 | 71.2 |  |  | 
UAUUAACAUGAGGAUCACCCAUGUUAUAGAGACCUAGGAUAUGCUUGCAUCCUCGCUCGUGCAGAAGGAGGUUUAU | 7.08 | 5.88 |  |  | 
UAAAGAUGUGCAGGAUAUUAGAAACGGCGGGAACUUAAAUUCAAACAUGAGGAUCACCCAUGUAAUAAGAAGGGCAAACUAAGA |  |  | 15.9 | 20.6 | 
AAUCAGAAAGGAUAUACAAGGAUUUUAUAUAGCACUGCUGGACAUGAGGAUCACCCAUGUAGAAGGUUCGCCCU |  |  | 11.3 | 9.51 | 
AGUUGAGGAGGAUAUACAUGAGGAUCACCCAUGUGACUGUGUCUGUUGCGCUGGAUCGGUAGAAGGCCUUAGUA |  |  | 12.2 | 16.4 | 
CUUCAGGCGGAGGAUAUCUUACAGUUAUCGUACAGAGAAGGCCGCACAUGAGGAUCACCCAUGUCAGGCGACUU |  |  | 29.8 | 162 | 
AUUUAGCAUAUACAUGAGGAUCACCCAUGUCUGAUACAUAGUAGAAGGCCCGUUAAGACAUACAGGGAGGAUAUACGUACAUGU | 49 | 9.85 |  |  | 
CAAUGGACGGUAGGAUAUGUACUAGAGAAGCAGACAGAAGGACCUAGUCCGACAUGAGGAUCACCCAUGUGAAACCCGGUCCAG |  |  | 6.83 | 6.44 | 
UCCUUACACAUGAGGAUCACCCAUGUAUCCACAGGUUGAGGGCAGGAUAUACAUAAUUUGACCUUGUAGAAGGGCCUGACAAAA |  |  | 213 | 103 | 
UAAGACGGGCGAGGAUAUACGAACUGGGUCAAAGUAGAAGGCGCGAGUCAUUGUUAUAAUCCAACAUGAGGAUCACCCAUGUCU | 91.6 | 15.6 |  |  | 
AUUUUGGGAGGAUAUACAUGAGGAUCACCCAUGUUUUAGAACGUAAGAGAAUCCGGAGGUAGAAGGCCCUUCUG |  |  | 180 | 212 | 
GGCUACAUGAGGAUCACCCAUGUUUCUCGUCGAGGACCGGUACGGCCGCCACUCGUUGUUGGGACUCAGUAUCAGUCGUUAGUUU |  |  |  |  | apparent Kd (designed as: ON switch for tryptophan, no ligand): 25.5 nM; apparent Kd (ligand present: tryptophan, designed as: ON switch for tryptophan): 57 nM
CACAAGUCGUAGGAUAUCACCACAAAUAGCUGCUGAGAAGGACGGACAUGAGGAUCACCCAUGUGUUCCGCAAU |  |  | 14.8 | 23.8 | 
CCGGAAUUGCAGGAUAUACGCAAACCACAUGCUGUAGAAGGGCAAACAUGAGGAUCACCCAUGUGGUCGAGCAG |  |  | 13.4 | 17.9 | 
CGACACCAGGCAAUCCAUCACCCGGCUGAUACCAGCUCUUUUGGAAGCCCUUGGCAGCAGAGAACAUGAGGAUCACCCAUGUCAG |  |  |  |  | apparent Kd (designed as: OFF switch for theophylline, no ligand): 14.6 nM; apparent Kd (ligand present: theophylline, designed as: OFF switch for theophylline): 21.2 nM
CAAAGGAACCAGAAGGCCAUAGGUAAAAUAGUUGGAGGAUAUGGGCACAUGAGGAUCACCCAUGUUCACUGUAAUCAGGAAUAG | 102 | 35.3 |  |  | 

Sequence | apparent Kd [1] [nM] | apparent Kd [2] [nM] | apparent Kd [5] [nM] | apparent Kd [6] [nM] | further results
UCGGAUACUGUAGGAUAUCGACCAAAUUUUCCUCGAGAAGGACAUCUAUAUAUAGAGAACAUGAGGAUCACCCAUGUGUUUUUG |  |  | 15 | 15.2 | 
UUUCGUAACCAACAUGAGGAUCACCCAUGUAGAAAGUUCCUAAGAAGGACAUAACCCAAUAGCAUGUAGGAUAUAAGUAAUCAC | 12.1 | 10.8 |  |  | 
GAUAGUGAUCCGGGUUACAUGAGGAUCACCCAUGUUACAAAUAGAAGGUCAGAACAAAAUUGAAAGAAGGAUAUAUUUUCAUUG |  |  | 44.1 | 39.6 | 
GGGAUGUUAGGAUAUGCUGGUUAAAAGAGAUUAAUACUCUAGCAGAAGGAACAUGAGGAUCACCCAUGUAGACA |  |  | 10.6 | 26.4 | 
GUACAUUUUGCAGGAUAUGUUCAAUACAUGAGGAUCACCCAUGUUCCCUGCUCGGGUCGAGCAUAACAGAAGGGCACUAUAUGU | 28.9 | 12.1 |  |  | 
UCCACACAUGAGGAUCACCCAUGUUGAGAUACCAGUAAACCAAAAUACCCUUGGCAGCUCCUACGCUCUUACAGCGGGAAUAUCC |  |  |  |  | apparent Kd [3]: 15.8 nM; apparent Kd [4]: 23.1 nM
GUUUUGGUACGAGGAUAUAAUGCCCUUGGAGAGUUAGAAGGCGUACGGGCUGUCCAUUAGAUACAUGAGGAUCACCCAUGUGAG |  |  | 14.7 | 12.2 | 
UUAGGUGCAGGAUAUACAAGACUUAGUAGGAUACCAGACCUACAUGAGGAUCACCCAUGUAGAAGGGCAAUGCA |  |  | 20.6 | 16.9 | 
AAAACGGGUUAGAAGGGCAAUUUUGAUGACAGUGCAGGAUAUAACUUGUGUCCGAAUAUGGACAUGAGGAUCACCCAUGUUAGU | 468 | 185 |  |  | 
CGUAAUGCACUAGGAUAUGUUGUAUAUACAACGACAGAAGGAGUUCCACAUGAGGAUCACCCAUGUCCAAACCAAUACUCAUCG | 78.2 | 64 |  |  | 
UGGUAGUUGGAGAAGGGAUCGUCGGAACCCAGAUCAGGAUAUCCGACUACAUGAGGAUCACCCAUGUCCUAUCAGUACAAGUAC |  |  | 20.2 | 41 | 
CUCAAUUAAGAGAAGGUUACUUGUGUUACGUGUAAAGGAUAUCUAAGCGCUAGGCACAUGAGGAUCACCCAUGUUCCUGCCUUU | 7.64 | 6.03 |  |  | 
UUCUUGUCAGGAUAUGGCCCAGAGUCUAAGGCACCGAACGGCCAGAAGGGACAUGAGGAUCACCCAUGUAUCCU |  |  | 16.3 | 82.8 | 
CGGAAACAAGUAGGAUAUCACUUGAAUGUACAUGAGGAUCACCCAUGUUCCUUACGGCCGCGUUUUGAGAAGGACUAUUCAAAA |  |  | 17.6 | 15 | 
CGUAAUAACUCACAGGAUAUGCGAGAGGAGACAUGAGGAUCACCCAUGUGACCAUGAAUAUUCCUGCAGAAGGGUGAUAAAUCAUU | 13 | 18 |  |  | 
AUGUCGGCAGGAUAUACUGGAACUUGACCCGUGAACACGAUACAUGAGGAUCACCCAUGUAGAAGGGCCUAAAA |  |  | 11.5 | 43.4 | 
UAUUGGAUGACAGGAUAUCUACGAAGAAGUUGACAUGAGGAUCACCCAUGUAGGGUGUGGAGCAUAGAGAAGGGUCAGAACCUC |  |  | 702 | 440 | 
UCUUGACAUGAGGAUCACCCAUGUCACAUUUCUAGAGGAUAUAUACAUGUUGAUCUCUGUAUAGAAGGCUAAGUCG | 18.5 | 11.7 |  |  | 
AGUUUUAUCGUGUAGGAUAUGGGAUAAUCAACAUGAGGAUCACCCAUGUCAUGAGUGACAAGCGACCAGAAGGACACCAAUACAAC | 400 | 55.8 |  |  | 
ACGAGGUACACAGGAUAUGCAAACAUGAGGAUCACCCAUGUGUUCGCCAAUAUCGUGAAUGUGUCGCAGAAGGGUGGUAGUCUA | 12.3 | 9.83 |  |  | 
AAGAAGUACCAGAAGGGAGGAGGAAAUCUACAUGAGGAUCACCCAUGUACUUGCGGAUUUAAAUCUCAGGAUAUGGGAUACACA | 49.7 | 12.9 |  |  | 
CUUCCCACGUAGAAGGUGCACCAGUUAACCAAUAACAGGUUGACAUGAGGAUCACCCAUGUUUCGCAAGGAUAUACUGUUCACG | 48.5 | 34.8 |  |  | 
AACAAGGACAGAGGAUAUAUCAACAUUGAAGUAAUAGAAGGCUGAGAGAAUGAGACUCAUAAACAUGAGGAUCACCCAUGUAAC |  |  | 82.2 | 81.4 | 
CGCGCUGAAGGAUAUGCAUUGGACUACAUGAGGAUCACCCAUGUCCCGUCUUGUGGACCCGCAGAAGGUCACUACC |  |  | 9.25 | 12 | 
UACUUUGUAUGCAAGGAUAUCCAGGAUUCUACAUGAGGAUCACCCAUGUCAAAUACUAUGCAACGGGAGAAGGUGCAUAACAUCAU | 16.5 | 12.2 |  |  | 
AUCGAUAAGAAGAAGGCAUUGGCGAUGACGUUAUGAGGAUAUUCAACUACAGCUUGACCACUACAUGAGGAUCACCCAUGUGAA | 19.6 | 12.1 |  |  | 
ACUUGACAUGAGGAUCACCCAUGUGAUCCGUCAUUAGGAUAUCGAAGGUAUAUCACGCCUCGAGAAGGAAUAGCGG | 361 | 65.5 |  |  | 
